The target in data set [1] is Tyrosine-protein kinase ZAP-70 (Homo sapiens) (UniProt P43403). The data set is described as follows: Inhibition of ZAP70 (unknown origin) assessed as remaining activity at 1 uM by Kinome scan method relative to control.
The subject of a further data set is HepG2. Put plainly: Induction of apoptosis in human HepG2 cells overexpressing MST2 assessed as late apoptosis cells at 3 uM by annexinV staining (Rvb =2.01 %). The format is functional.
Data set [2] deals with Tyrosine-protein kinase Srms (Homo sapiens) (UniProt Q9H3Y6). The data set is described as follows: Inhibition of SRMS (unknown origin) assessed as remaining activity at 1 uM by Kinome scan method relative to control.
Data set [3] concerns the target Serine/threonine-protein kinase 26 (Homo sapiens, UniProt Q9P289). The data set is described as follows: Inhibition of MST4 (unknown origin) assessed as remaining activity at 1 uM by Kinome scan method relative to control.
In data set [4] the target is Cyclin-dependent kinase 4/cyclin D1 (Homo sapiens) (UniProt P11802+P24385). Put plainly: Inhibition of CDK4/cyclinD1 (unknown origin) assessed as remaining activity at 1 uM by Kinome scan method relative to control. The format is protein-complex assay. A digest of the protocol:
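Active-site-dependent competition-binding profiling (KINOMEscan) at 1 μM against a 468-kinase panel; compound supplied from a 10 mM DMSO stock. Read-out is ctrl% = (test signal − positive control signal)/(negative control signal − positive control signal) × 100. DMSO is the negative control (100%) and a control compound the positive control (0%). Lower ctrl% means tighter binding.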

The target of data set [5] is AP2-associated protein kinase 1 (Homo sapiens) (UniProt Q2M2I8). The data set is described as follows: Inhibition of AAK1 (unknown origin) assessed as remaining activity at 1 uM by Kinome scan method relative to control. A digest of the protocol:
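Active-site-dependent competition-binding (KINOMEscan) panel of 468 kinases, test compound at 1 μM (from a 10 mM DMSO stock). Read-out is ctrl% = (test signal − positive control signal)/(negative control signal − positive control signal) × 100. DMSO is the negative control (100%) and a control compound is the positive control (0%). Lower ctrl% means tighter binding.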

The target of data set [6] is Serine/threonine-protein kinase PAK 2 (Homo sapiens) (UniProt Q13177). Put plainly: Inhibition of PAK2 (unknown origin) assessed as remaining activity at 1 uM by Kinome scan method relative to control.
Data set [7] deals with Rhodopsin kinase GRK7 (Homo sapiens) (UniProt Q8WTQ7). The data set is described as follows: Inhibition of GRK7 (unknown origin) assessed as remaining activity at 1 uM by Kinome scan method relative to control.
In data set [8] the target is Mitogen-activated protein kinase kinase kinase 1 (Homo sapiens) (UniProt Q13233). Put plainly: Inhibition of MAP3K1 (unknown origin) assessed as remaining activity at 1 uM by Kinome scan method relative to control.
The target in data set [9] is Myosin light chain kinase, smooth muscle (Homo sapiens) (UniProt Q15746). Put plainly: Inhibition of MYLK (unknown origin) assessed as remaining activity at 1 uM by Kinome scan method relative to control.
The target in data set [10] is Cyclin-dependent kinase 16 (Homo sapiens) (UniProt Q00536). Put plainly: Inhibition of PCTK1 (unknown origin) assessed as remaining activity at 1 uM by Kinome scan method relative to control.
Cyclin-dependent kinase 16 (Homo sapiens), sequence (Q00536 whole entry): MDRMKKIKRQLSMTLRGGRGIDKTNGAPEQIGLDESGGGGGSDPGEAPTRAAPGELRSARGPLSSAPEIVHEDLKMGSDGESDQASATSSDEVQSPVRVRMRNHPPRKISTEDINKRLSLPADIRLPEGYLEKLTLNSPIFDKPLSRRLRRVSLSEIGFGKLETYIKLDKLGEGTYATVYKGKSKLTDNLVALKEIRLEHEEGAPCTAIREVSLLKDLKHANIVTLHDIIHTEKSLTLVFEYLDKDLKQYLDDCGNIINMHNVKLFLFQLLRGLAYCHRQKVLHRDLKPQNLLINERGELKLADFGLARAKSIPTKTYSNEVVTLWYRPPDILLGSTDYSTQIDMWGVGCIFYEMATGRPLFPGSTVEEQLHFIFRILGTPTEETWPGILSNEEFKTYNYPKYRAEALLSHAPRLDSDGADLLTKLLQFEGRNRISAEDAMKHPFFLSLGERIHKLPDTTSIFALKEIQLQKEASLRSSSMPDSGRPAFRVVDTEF
Data set [11] concerns the target Proto-oncogene tyrosine-protein kinase Src (Homo sapiens) (UniProt P12931). The data set is described as follows: Inhibition of SRC (unknown origin) assessed as remaining activity at 1 uM by Kinome scan method relative to control.
Data set [12] can be described thus: Acute toxicity in wild-type mouse assessed as bromodeoxyuridine positive cells at 1 mg/kg,ip administrated daily for 2 months and after 2 weeks drug withdrawal by H and E staining based immunohistochemical analysis. The class given is organism-based. The settings on record: in vivo, 1460 h. A digest of the protocol: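 Wild-type mice dosed 1 mg/kg i.p. daily for 2 months (vehicle 0.1% citric acid aqueous solution with 20% Kolliphor HS 15), or dosed and then withdrawn 2 weeks. Liver sections given H&E and IHC for CK19 and BrdU; positive cells counted, n = 3; means ± SD, Student's t test.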

The subject of data set [13] is Epidermal growth factor receptor (Homo sapiens), P00533 [UNDEFINED MUTATION]. The data set is described as follows: Inhibition of EGFR S752-I759del mutant (unknown origin) assessed as remaining activity at 1 uM by Kinome scan method relative to control.
The target in data set [14] is T1, Serine/threonine-protein kinase 4 (Homo sapiens, UniProt Q13043).
T1 sequence (Q13043 whole entry): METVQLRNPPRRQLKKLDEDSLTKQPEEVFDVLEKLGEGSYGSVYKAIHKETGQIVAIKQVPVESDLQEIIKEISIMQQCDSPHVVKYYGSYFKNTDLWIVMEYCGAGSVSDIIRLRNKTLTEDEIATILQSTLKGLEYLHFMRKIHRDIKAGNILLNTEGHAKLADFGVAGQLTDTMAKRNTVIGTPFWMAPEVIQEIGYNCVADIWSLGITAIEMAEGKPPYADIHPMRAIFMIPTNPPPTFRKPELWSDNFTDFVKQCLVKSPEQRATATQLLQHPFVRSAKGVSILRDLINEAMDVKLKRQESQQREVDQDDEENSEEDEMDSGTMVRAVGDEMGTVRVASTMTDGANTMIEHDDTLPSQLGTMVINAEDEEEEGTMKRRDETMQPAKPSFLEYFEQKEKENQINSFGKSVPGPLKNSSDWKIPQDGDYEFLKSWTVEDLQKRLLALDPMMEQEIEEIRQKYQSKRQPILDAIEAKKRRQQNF
The data set is described as follows: Inhibition of recombinant His-tagged full-length MST1 (unknown origin) expressing in Escherichia coli assessed as MOB1a phosphorylation level incubated for 30 min in the presence of 100 uM ATP by immunoblot analysis. For orientation: In western blotting, separated proteins are transferred to a membrane and probed.

In data set [15] the target is Serine/threonine-protein kinase N1 (Homo sapiens) (UniProt Q16512). Put plainly: Inhibition of PKN1 (unknown origin) assessed as remaining activity at 1 uM by Kinome scan method relative to control.
Serine/threonine-protein kinase N1 (Homo sapiens), sequence (Q16512 2-942 limits assumed): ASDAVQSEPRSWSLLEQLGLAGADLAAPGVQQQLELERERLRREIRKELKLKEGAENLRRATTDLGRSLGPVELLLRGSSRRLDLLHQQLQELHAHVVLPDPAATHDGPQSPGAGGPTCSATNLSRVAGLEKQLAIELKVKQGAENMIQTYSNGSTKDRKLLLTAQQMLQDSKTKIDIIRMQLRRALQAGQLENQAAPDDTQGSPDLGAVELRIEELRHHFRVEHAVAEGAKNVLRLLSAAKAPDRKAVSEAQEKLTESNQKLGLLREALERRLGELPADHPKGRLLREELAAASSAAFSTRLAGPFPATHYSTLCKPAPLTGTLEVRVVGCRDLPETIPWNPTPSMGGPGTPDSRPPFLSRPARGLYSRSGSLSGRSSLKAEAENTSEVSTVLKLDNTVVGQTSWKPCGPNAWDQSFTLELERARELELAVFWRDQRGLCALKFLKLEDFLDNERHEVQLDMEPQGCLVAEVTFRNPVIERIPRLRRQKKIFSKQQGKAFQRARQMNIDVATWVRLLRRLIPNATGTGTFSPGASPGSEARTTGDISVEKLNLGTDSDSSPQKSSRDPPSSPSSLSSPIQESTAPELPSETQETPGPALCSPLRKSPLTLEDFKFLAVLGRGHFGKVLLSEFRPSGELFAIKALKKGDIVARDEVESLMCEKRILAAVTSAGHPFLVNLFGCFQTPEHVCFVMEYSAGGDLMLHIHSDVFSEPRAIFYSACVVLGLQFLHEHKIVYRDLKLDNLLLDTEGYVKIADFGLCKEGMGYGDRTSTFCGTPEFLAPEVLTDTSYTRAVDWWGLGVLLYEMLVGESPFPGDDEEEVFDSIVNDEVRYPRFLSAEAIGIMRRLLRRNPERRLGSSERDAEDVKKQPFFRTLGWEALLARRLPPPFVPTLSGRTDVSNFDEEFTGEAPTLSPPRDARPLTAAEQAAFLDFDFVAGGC
Data set [16] deals with Tyrosine-protein kinase JAK1 (Homo sapiens, UniProt P23458). Put plainly: Inhibition of JAK1 JH1 domain (unknown origin) assessed as remaining activity at 1 uM by Kinome scan method relative to control.
Data set [17] has as its target T1, Serine/threonine-protein kinase 4. The data set is described as follows: Inhibition of recombinant His-tagged full-length MST1 (unknown origin) expressing in Escherichia coli assessed as MOB1a phosphorylation level incubated for 30 min in the presence of 10 uM ATP by immunoblot analysis.
In data set [18] the target is Phosphatidylinositol 4-phosphate 3-kinase C2 domain-containing subunit beta (Homo sapiens) (UniProt O00750). The data set is described as follows: Inhibition of PIK3C2B (unknown origin) assessed as remaining activity at 1 uM by Kinome scan method relative to control.
The target of data set [19] is Serine/threonine-protein kinase MRCK beta (Homo sapiens) (UniProt Q9Y5S2). Put plainly: Inhibition of MRCKB (unknown origin) assessed as remaining activity at 1 uM by Kinome scan method relative to control.
Data set [20] deals with Serine/threonine-protein kinase TBK1 (Homo sapiens) (UniProt Q9UHD2). The data set is described as follows: Inhibition of TBK1 (unknown origin) assessed as remaining activity at 1 uM by Kinome scan method relative to control.
Serine/threonine-protein kinase TBK1 (Homo sapiens), sequence (Q9UHD2 whole entry): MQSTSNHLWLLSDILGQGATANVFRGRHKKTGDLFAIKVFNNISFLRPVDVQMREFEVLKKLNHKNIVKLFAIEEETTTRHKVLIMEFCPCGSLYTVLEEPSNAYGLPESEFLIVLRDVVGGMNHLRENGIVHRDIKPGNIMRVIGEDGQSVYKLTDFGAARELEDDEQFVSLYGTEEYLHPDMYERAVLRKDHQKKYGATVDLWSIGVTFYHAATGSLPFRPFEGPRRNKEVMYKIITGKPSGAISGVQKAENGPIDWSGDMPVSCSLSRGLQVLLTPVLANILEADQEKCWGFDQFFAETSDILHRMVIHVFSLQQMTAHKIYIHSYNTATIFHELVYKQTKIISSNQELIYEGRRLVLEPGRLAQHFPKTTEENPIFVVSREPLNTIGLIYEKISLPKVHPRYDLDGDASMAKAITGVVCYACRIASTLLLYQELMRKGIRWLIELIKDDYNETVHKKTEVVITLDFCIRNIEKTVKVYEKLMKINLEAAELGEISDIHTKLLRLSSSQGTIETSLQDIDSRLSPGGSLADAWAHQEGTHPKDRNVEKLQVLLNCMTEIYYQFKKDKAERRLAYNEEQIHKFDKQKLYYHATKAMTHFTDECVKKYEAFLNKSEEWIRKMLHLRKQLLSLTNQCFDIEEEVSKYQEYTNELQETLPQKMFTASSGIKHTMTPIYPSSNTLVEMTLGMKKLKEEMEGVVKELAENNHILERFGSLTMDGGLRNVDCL
The next data set relates to Mus musculus. Put plainly: Protection against human hepatocyte transplanted FRG mouse assessed as increase in the ratio of BrdU+/FAH+ cells at 1 mg/kg, ip administrated once a daily for 28 days by H&E staining based immunohistochemical analysis. Conditions: Liver, time 28.0 day. The format is functional, organism-based.

The text below walks through data of ChEMBL document CHEMBL5705905, “Pharmacological targeting of kinases MST1 and MST2 augments tissue repair and regeneration” (Sci Transl Med, 2016).

Activity calls are given as the source filed them. The calls are words filed in the database; no cut-off is given here.

Serine/threonine-protein kinase 26, sequence (Q9P289 2-416 limits assumed): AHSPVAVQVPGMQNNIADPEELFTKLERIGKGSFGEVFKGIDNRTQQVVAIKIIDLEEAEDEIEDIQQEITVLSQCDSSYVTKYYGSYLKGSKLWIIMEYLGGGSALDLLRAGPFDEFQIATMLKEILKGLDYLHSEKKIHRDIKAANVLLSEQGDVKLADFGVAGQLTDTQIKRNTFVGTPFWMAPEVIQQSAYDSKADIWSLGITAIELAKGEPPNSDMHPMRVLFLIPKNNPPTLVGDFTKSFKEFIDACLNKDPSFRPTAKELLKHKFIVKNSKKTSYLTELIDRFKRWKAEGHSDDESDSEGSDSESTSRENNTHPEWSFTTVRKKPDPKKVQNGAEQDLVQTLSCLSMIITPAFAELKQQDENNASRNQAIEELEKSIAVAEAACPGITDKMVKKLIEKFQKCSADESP
Proto-oncogene tyrosine-protein kinase Src (Homo sapiens), sequence (P12931 2-536 limits assumed): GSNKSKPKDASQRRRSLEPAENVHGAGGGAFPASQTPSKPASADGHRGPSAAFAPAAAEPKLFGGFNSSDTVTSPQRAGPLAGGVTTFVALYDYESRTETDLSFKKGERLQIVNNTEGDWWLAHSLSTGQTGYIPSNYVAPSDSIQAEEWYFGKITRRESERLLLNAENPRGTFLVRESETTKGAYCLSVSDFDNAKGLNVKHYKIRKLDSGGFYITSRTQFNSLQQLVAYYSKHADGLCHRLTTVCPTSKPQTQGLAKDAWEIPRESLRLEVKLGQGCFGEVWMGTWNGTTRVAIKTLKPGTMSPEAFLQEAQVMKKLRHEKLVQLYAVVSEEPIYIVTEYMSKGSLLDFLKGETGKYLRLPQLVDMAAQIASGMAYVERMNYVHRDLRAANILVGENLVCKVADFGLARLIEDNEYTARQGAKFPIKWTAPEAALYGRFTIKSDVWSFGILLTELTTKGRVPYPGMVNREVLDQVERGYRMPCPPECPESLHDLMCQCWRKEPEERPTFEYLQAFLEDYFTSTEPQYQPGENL
Epidermal growth factor receptor (Homo sapiens), P00533 [UNDEFINED MUTATION], sequence (P00533 whole entry, looked up, stated change not applied): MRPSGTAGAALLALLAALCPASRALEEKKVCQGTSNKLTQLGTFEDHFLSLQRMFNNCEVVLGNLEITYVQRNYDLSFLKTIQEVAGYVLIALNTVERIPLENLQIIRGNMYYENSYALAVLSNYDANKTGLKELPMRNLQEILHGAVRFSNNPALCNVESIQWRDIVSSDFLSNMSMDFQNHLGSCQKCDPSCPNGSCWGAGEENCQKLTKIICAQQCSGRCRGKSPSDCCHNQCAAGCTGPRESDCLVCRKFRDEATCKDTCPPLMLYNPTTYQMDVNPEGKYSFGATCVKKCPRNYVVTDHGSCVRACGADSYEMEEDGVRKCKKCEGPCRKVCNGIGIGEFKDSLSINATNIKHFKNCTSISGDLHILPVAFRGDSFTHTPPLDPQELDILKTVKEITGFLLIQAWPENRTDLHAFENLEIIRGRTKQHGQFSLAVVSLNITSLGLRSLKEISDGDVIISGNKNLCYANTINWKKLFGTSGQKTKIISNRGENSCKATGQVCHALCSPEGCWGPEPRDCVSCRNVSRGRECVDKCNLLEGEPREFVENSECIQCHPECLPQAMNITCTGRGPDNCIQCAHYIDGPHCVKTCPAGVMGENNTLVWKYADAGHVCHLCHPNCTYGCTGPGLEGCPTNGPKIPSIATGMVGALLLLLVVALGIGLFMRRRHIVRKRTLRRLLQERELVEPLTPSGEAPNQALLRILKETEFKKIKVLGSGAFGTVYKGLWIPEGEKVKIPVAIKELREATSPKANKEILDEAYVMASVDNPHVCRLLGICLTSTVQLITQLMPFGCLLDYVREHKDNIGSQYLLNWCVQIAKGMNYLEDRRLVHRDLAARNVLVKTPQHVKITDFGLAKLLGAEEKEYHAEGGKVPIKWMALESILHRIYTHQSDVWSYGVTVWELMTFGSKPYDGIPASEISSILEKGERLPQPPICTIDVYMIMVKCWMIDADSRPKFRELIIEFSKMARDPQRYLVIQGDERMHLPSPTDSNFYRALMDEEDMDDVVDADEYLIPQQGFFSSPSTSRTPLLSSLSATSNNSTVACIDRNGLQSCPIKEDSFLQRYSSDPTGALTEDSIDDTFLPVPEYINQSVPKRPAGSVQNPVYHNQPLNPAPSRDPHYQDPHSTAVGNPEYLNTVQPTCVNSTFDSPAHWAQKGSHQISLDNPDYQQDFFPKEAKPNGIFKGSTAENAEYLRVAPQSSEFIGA
Tyrosine-protein kinase ZAP-70 (Homo sapiens), sequence (P43403 whole entry): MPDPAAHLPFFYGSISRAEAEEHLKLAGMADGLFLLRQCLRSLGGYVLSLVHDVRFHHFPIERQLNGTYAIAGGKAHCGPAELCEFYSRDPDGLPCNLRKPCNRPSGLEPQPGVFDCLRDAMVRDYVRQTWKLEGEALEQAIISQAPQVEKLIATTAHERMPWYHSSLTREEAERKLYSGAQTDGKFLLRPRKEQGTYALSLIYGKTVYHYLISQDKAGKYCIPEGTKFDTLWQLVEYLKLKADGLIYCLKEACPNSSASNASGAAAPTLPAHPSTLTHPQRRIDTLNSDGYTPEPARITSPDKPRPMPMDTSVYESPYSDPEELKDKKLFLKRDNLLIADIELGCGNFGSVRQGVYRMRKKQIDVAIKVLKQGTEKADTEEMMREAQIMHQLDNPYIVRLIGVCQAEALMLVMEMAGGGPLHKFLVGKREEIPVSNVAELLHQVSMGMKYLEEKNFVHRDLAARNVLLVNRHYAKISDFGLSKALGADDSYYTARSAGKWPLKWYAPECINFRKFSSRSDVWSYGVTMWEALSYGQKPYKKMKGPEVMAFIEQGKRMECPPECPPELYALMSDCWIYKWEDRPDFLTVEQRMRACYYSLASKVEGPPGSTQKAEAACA

Consider `CN1C(=O)c2sccc2N(C)c2nc(Nc3ccc(S(N)(=O)=O)cc3)ncc21`, for which the Activity in data set [1] turned out to be 90%; in the data set with HepG2, 1.54%; in data set [2] it was 100%; in data set [3] it was 0.6%; in [4], 93%; in [5], 100%. Also, the Activity in data set [6] is 84%; in data set [7] it was 74%; in data set [8], 48%; in data set [9] it was 100%; in [10], 93%; in data set [11], 100%. Moreover, the Activity result was “Non-Toxic” in data set [12]; 100% in [13]; 100% in data set [15]; 97% in data set [16]; 100% in data set [18]; 100% in data set [19]. Besides, in data set [20], the Activity came to 90%. Besides, the IC50 stood at 1230 nM in data set [14] and 164 nM in data set [17]. In addition, the result in the data set on Mus musculus was Active.

Usually IC50 stands for the concentration that gives 50% inhibition.
